Measured values taken from ChEMBL document CHEMBL1141335, “Epicoccamides B-D, glycosylated tetramic acid derivatives from an Epicoccum sp. associated with the tree fungus Pholiota squarrosa” (J Nat Prod, 2007).
Calls of active or inactive are those of the source. The rule behind the calls is not given here.

Tests used:
[1] = system: K562; assay: Antiproliferative activity against human K562 cells; assay type: functional
[2] = system: HeLa; assay: Cytotoxicity against human HeLa cells; assay type: functional; conditions: for CC50: Homo sapiens, HeLa
In short: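 HeLa Ohio cells grown 2 days to confluent monolayers, then growth medium replaced with nine 2-fold compound dilutions in test medium. Incubated 72 h at 37 °C, 5% CO2. Cells fixed, washed and stained, with OD read at 660 nm. Viability taken as % of six untreated controls. CC50 calculated from the mean dose–response curve of two assays.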

[3] = system: Remotididymella destructiva; assay: Induction of morphogenesis in Phoma destructiva at 1.7 mM; assay type: functional, organism-based
In short: (§1)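 Phoma destructiva vegetative mycelium grown on malt agar plates (malt extract, glucose, yeast extract, (NH4)2SO4, pH 6.0), set up like an agar-well diffusion assay. 50 µL of purified metabolite placed in 9 mm agar wells. Plates incubated for three days, then scored visually for changes in pigment and aerial mycelium formation.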

[4] = system: Remotididymella destructiva; assay: Induction of pigment formation in Phoma destructiva at 1.7 mM; assay type: functional, organism-based; in short: as §1
[5] = Antiproliferative activity against mouse L929 cells; assay type: cell-based

SMILES	GI50 [1] [µM]	CC10 [2] [µM]	CC50 [2] [µM]	Activity [3]	Activity [4]	GI50 [5] [µM]
CC(CCCCCCCCCCCCCCCCO[C@@H]1O[C@H](CO)[C@@H](O)[C@H](O)[C@@H]1O)C(=O)C1=C(O)N(C)C(C)C1=O (stereo partly drawn) [EPICOCCAMIDE D]	33.3	11.6	17	Active	Active	50.5
CC(=O)OC[C@H]1O[C@@H](OCCCCCCCCCCCCCCC(C)C(=O)C2=C(O)N(C)C(C)C2=O)[C@@H](O)[C@@H](O)[C@@H]1O (stereo partly drawn) [EPICOCCAMIDE C]	33.7	13.6	29			57.2
CC(=O)O[C@@H]1[C@H](O)[C@H](OCCCCCCCCCCCCCCC(C)C(=O)C2=C(O)N(C)C(C)C2=O)O[C@H](CO)[C@H]1O (stereo partly drawn)	52.7	26.2	44.2			71.1
CC(CCCCCCCCCCCCCCO[C@@H]1O[C@H](CO)[C@@H](O)[C@H](O)[C@@H]1O)C(=O)C1=C(O)N(C)C(C)C1=O (stereo partly drawn)	> 90	51.3	> 90			> 90
